Test results: ChEMBL document CHEMBL4732161, “Discovery of a novel family of FKBP12 "reshapers" and their use as calcium modulators in skeletal muscle under nitro-oxidative stress” (Eur J Med Chem, 2021)
Calls of active or inactive are those of the source. The calls are words filed in the database; no cut-off is given here.

Key:
[1] = target: T1, RyR1/FKBP12 (Homo sapiens) (UniProt P21817+P62942); test: Stabilization of FKBP12/RyR1 protein-protein interaction in human myotubes assessed as reversal of SIN1-induced reduction in FKBP12/RyR1 co-localization by measuring increase in FKBP12/RyR1 co-localization at 150 nM by in situ proximity ligation assay relative to control; format: tissue-based; design: scale not given: the % may be the effect or the level left; details: Myotube
Method in brief: (§1)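 Human myotubes 7–9 days into differentiation, treated at 150 nM, then 5 mM SIN1 for 30 min; PFA-fixed, anti-RyR1 mouse mAb overnight, Duolink orange PLA, MyHC-FITC and DAPI counterstain. Co-localization spots quantified as % of untreated control; 11–15 fields from 3–4 cultures, ≥8 myotubes per field; one-way ANOVA with Dunnett's test.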

[2] = target: T1, RyR1/FKBP12 (Homo sapiens); test: Stabilization of FKBP12/RyR1 protein-protein interaction in human myotubes assessed as reversal of SIN1-induced reduction in FKBP12/RyR1 co-localization at 150 nM by in situ proximity ligation assay relative to control; design: scale not given: the % may be the effect or the level left; details: Myotube; method in brief: as §1
[3] = target: T1, RyR1/FKBP12 (Homo sapiens); test: Effect on FKBP12/RyR1 protein-protein interaction in human myotubes by in situ proximity ligation assay; details: Myotube; method in brief: as §1
[4] = target: T1, RyR1/FKBP12 (Homo sapiens); test: Stabilization of FKBP12/RyR1 protein-protein interaction in human 8220 myoblast-derived myotubes assessed as reversal of SIN1-induced intracellular calcium leakage at 150 nM preincubated for 12 hrs followed by SIN1 stimulation and measured after 6 hrs by fura-2 AM dye based fluorescence assay relative to control; details: Myotube, time 18.0 hrs
Method in brief: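 Immortalized human 8220 myoblasts differentiated 9 days into myotubes, pretreated with compounds at 150 nM for 12 h, then stressed with 5 mM SIN1 for 6 h. Loaded with Fura-2AM ([…]) plus 0.02% pluronic acid, 30 min, 37 °C; calcium from 340/380 nm excitation ratio. Six replicates, ≥4 images each; recovery score = (treated − untreated)/(control − untreated) × 100.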

[5] = target: T2, Peptidyl-prolyl cis-trans isomerase FKBP1A (Homo sapiens, UniProt P62942); test: Binding affinity to FKBP12 (unknown origin) expressed in HEK293 cells co-expressing FRB assessed as induction of FKBP12-FRB dimerization at […] measured for 15 mins by nano-glo live cell reagent based luminescence assay
Method in brief: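 HEK293 cells on poly-D-lysine, transfected with FRB-LgBiT and FKBP-SmBiT vectors (12.5 ng/mL each); assayed 20–24 h later in CO2-independent medium with Nano-Glo Live Cell Reagent at 37 °C. Compound added alone at […]; dimerization luminescence (RLU) followed over time, each addition recorded 15 min.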

[6] = target: T2, Peptidyl-prolyl cis-trans isomerase FKBP1A; test: Binding affinity to FKBP12 (unknown origin) expressed in HEK293 cells co-expressing FRB assessed as inhibition of rapamycin-induced FKBP12-FRB dimerization measured after 25 mins by nano-glo live cell reagent based luminescence assay

T2 sequence (P62942 whole entry): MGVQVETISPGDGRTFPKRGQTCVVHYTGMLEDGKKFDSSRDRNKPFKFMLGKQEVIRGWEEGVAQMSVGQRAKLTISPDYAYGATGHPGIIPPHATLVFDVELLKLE

Compound | Activity [4] | also measured
COc1ccc2c(c1)CN(C)CCS2 | Active | Activity [1]: 84%; Activity [2]: 56%; Activity [3]: inactive
O=C(O)[C@H](Cc1ccc(O)cc1)n1cc(CSc2cccc(C(F)(F)F)c2)nn1 | inactive | –
O=C(O)[C@@H](Cc1ccc(O)cc1)n1cc(CSc2cccc(C(F)(F)F)c2)nn1 | Active | –
COc1cccc(SCc2cn([C@@H](Cc3ccccc3)C(=O)O)nn2)c1 | Active | –
COc1cccc(SCc2cn(CC(=O)O)nn2)c1 | < 90% | Activity [5]: inactive; IC50 [6]: 3.32 µM; Activity [2]: 46%; Activity [3]: inactive
COc1cccc(SCc2cn([C@H](CC(C)C)C(=O)O)nn2)c1 | Active | –
COc1cccc(SCc2cn(C(C)(C)C(=O)O)nn2)c1 | < 90% | –
CC(C)(C)OC(=O)NCCCC[C@@H](C(=O)O)n1cc(CSc2cccc(Cl)c2)nn1 | inactive | –
O=C(O)Cn1cc(CSc2cccc(Cl)c2)nn1 | inactive | –
COc1ccc(SCc2cn(CC(=O)O)nn2)cc1 | < 90% | –
O=C(O)Cn1cc(CSc2c(F)c(F)cc(F)c2F)nn1 | < 90% | –
Cc1ccc(SCCc2cn(CC(=O)O)nn2)cc1 | < 90% | –
COc1cccc(SCc2cn([C@H](Cc3ccccc3)C(=O)O)nn2)c1 | Active | –
O=C(O)Cn1cc(CSc2ccccc2)nn1 | < 90% | –
O=C(O)[C@@H](Cc1ccccc1)n1cc(CSc2cccc(C(F)(F)F)c2)nn1 | inactive | –
CCC[C@H](C(=O)O)n1cc(CSc2cccc(OC)c2)nn1 | Active | –
